High-throughput results: PubChem, several laboratories
In the library only some 1.3% were active in any assay of this set; here they are far more common.
G6PDH counter – L. mesenteroides G6PDH inhibitors, counter-screen for G6PDH-coupled screening assays, biochemical, Leuconostoc mesenteroides enzyme. glucose-6-phosphate dehydrogenase [Leuconostoc mesenteroides]. Purified L. mesenteroides G6PDH, diaphorase/resazurin coupled fluorescence, 45 min. inhibition, % at 5 µM. actives 0.12% (n = 200,000); in the data active = inhibition above about 50%
HKDC1 inh – HKDC1 hexokinase inhibitors, primary screen, biochemical, fluorescence, uHTS; inhibition, % at 20 µM; actives 0.16% (n = 340,000); recombinant HKDC1, G6PDH/diaphorase resazurin coupled fluorescence;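 active = inhibition above about 35% when tested at 20 µM, limit read from the data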;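 also: plate controls were DMSO wells with enzyme for no effect and DMSO wells lacking enzyme for full effect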
Target sequence (Q2TB90 whole entry, looked up): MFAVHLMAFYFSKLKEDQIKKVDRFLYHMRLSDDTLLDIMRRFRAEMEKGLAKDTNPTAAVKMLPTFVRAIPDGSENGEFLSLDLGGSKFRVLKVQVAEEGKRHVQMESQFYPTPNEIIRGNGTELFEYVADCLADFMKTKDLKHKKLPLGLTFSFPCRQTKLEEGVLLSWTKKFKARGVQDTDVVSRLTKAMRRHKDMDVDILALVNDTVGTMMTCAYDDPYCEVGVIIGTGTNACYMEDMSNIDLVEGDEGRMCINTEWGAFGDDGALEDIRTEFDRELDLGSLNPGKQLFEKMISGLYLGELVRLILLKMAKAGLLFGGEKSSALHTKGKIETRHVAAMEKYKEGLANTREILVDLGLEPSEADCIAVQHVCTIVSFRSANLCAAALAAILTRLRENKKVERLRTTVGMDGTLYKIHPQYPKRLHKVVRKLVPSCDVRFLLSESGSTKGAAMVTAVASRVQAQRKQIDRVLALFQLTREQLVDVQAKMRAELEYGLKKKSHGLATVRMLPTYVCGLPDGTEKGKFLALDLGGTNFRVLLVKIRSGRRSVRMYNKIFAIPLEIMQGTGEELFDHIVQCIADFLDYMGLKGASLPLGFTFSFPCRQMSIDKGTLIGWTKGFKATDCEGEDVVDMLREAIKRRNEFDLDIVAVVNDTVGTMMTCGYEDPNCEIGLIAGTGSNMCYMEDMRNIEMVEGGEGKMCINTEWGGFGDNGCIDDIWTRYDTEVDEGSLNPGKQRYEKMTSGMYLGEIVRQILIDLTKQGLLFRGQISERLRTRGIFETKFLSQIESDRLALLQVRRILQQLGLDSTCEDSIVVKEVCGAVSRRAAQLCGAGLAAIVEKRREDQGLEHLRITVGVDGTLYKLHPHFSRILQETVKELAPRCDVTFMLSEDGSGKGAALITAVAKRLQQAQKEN
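Material: recombinant HKDC1 hexokinase; Amount: HKDC1 at 5 µg/mL; Medium: Tris pH 8.0 buffer with MgCl2, Tween-20, BSA, BME; Schedule: 90 min reaction incubation at room temperature, dark; Technique: coupled resazurin fluorescence, excitation 525 nm, emission 613 nm.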
Tb hexokinase – Trypanosoma brucei hexokinase 1 inhibitors, primary screen, biochemical, G6PDH-coupled NADH absorbance, MLSCN library; recombinant TbHK1, G6PDH-coupled NADH A340; inhibition, % at 10 µM; AID 1430, 2008; actives 0.11% (n = 220,000);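 active = inhibition of 50% or more in the single-dose primary screen; inactive = inhibition below 50%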
PfGluPho inh – PfG6PD enzyme inhibitors, primary screen, biochemical, fluorescence intensity, uHTS. glucose-6-phosphate dehydrogenase-6-phosphogluconolactonase (Plasmodium falciparum 3D7). actives 0.78% (n = 350,000). AID 504690, 2011. PfGluPho enzyme, NADPH resazurin-diaphorase fluorescence. inhibition, % at 20 µM;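 active = inhibition reaching at least a set limit at 20 µM in the primary screen, cut at about 59% in these data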;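 also: 0% = DMSO wells with substrate and 100% = DMSO wells lacking glucose-6-phosphate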
Diaph inh CS – diaphorase inhibitors and chemical oxidizers, primary screen, counter-screen for diaphorase-coupled primary assays, biochemical, uHTS, resorufin fluorescence; diaphorase resazurin-to-resorufin fluorescence, NADH, 16 min; bacterial (C. kluyveri) enzyme, not human; inhibition, % at 20 µM; actives 0.69% (n = 190,000);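 active = primary screen inhibition at 20 µM above a set limit, cut at about 50% in these data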;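 also: plate controls were DMSO with full reaction for no effect and wells lacking NADH for full effect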
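System: Diaphorase enzyme from Clostridium kluyveri | Amount: Enzyme working solution with 0.14 U/mL diaphorase | Benchmarks: No-NADH positive control and DMSO neutral control | Signal: Fluorescence of resorufin formed from resazurin, Ex 544/Em 590 nm | Schedule: 16-min room-temperature incubation before reading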
PfG6PD confirm – PfG6PD inhibitors, hit retest, confirmation, biochemical, fluorescence intensity, single concentration; shares compounds with PfGluPho inh; inhibition, % at 20 µM; actives 34% (n = 2,400); recombinant PfGluPho, NADPH-diaphorase-resazurin fluorescence; AID 504753, 2011;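 active = inhibition of at least 50% at 20 µM in any single replicate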;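 also: 0% = DMSO with substrate and 100% = DMSO lacking glucose-6-phosphate substrate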
Diaph ctr 10uM – diaphorase inhibitors and chemical oxidizers, confirmation, counter-screen for P. falciparum G6PD inhibitor project, biochemical, fluorescence intensity, 10 µM NADPH. shares compounds with PfGluPho inh. diaphorase-coupled resazurin reduction, NADPH 10 uM. inhibition, % at 20 µM. actives 39% (n = 820). AID 504862, 2011;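 active = average inhibition reaching 50% or more with the compound at 20 µM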;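 also: resorufin red fluorescence formed as diaphorase reduces resazurin using NADPH; 0% = DMSO with enzyme and 100% = DMSO without enzyme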
Diaph ctr 30uM – diaphorase inhibitors and chemical oxidizers, confirmation, counter-screen for P. falciparum G6PD inhibitor project, biochemical, fluorescence intensity, 30 µM NADPH; Diaphorase/resazurin coupled assay, resorufin fluorescence; shares compounds with PfGluPho inh; inhibition, % at 20 µM; actives 29% (n = 820); AID 504863, 2011;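 active = inhibition averaging 50% or more, tested at 20 µM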;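 also: 0% = DMSO with enzyme and 100% = DMSO wells lacking diaphorase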
* = called active by the depositor; x = not tested or not shown.

SMILES | G6PDH counter | HKDC1 inh | Tb hexokinase | PfGluPho inh | Diaph inh CS | PfG6PD confirm | others
O=C(O)c1ccc(-n2c(-c3cc(-c4ccco4)[nH]n3)n[nH]c2=S)cc1 | 4 | -2 | 0 | 59* | 38 | 56* | Diaph ctr 10uM=-3;Diaph ctr 30uM=-1
N#Cc1cnn(Cc2ccccc2)c1N | 2 | -4 | 6 | -5 | 9 | x
O=C(COC(=O)C(O)c1ccccc1)NC12CC3CC(CC(C3)C1)C2 (centres undefined) | -2 | -7 | 1 | -18 | 15 | x
COC(=O)c1cc(=O)n(Cc2ccco2)c(=Nc2ccc(F)cc2)s1 | 6 | 7 | -10 | 4 | 18 | x
CCOC(=O)c1n[nH]n2c1nc(=S)c1ccccc12 | x | -1 | x | 31 | x | x
CC(C)c1ccc(NC(=O)CSc2nc(-c3ccccc3F)nc3nc[nH]c23)cc1 | 4 | -9 | -1 | 12 | -10 | x
Cc1ccccc1-c1nc(C(=O)NCC2CCCO2)cc2c1[nH]c1ccccc12 (centres undefined) | x | 0 | x | 60* | x | 5
CC1(C)CC(=O)c2cnc(NC(=O)c3ccco3)nc2C1 | 5 | -5 | 7 | 14 | 10 | x
Cc1ccc(Nc2nnc(SCC(=O)c3ccc(O)cc3O)s2)cc1 | x | 3 | x | 68* | x | 33
COc1ccccc1NC(=O)Nc1sccc1-c1nc2ccccc2s1 | x | -3 | -13 | 78* | x | 22
COc1ccc(/C=N/N2CCN(c3ccccc3OC)CC2)cc1OC | -18 | 5 | 4 | -1 | 12 | x
Cc1nn(-c2ccccc2)c(C)c1C(=O)OCC(=O)NC(=O)NC1CCCC1 | -3 | -8 | -1 | -14 | 14 | x
Clc1ccc(-c2noc(CN3CCN(c4ccccc4)CC3)n2)cc1 | -13 | -8 | 7 | -2 | 16 | x
CCN(CC(=O)Nc1ccccc1C(F)(F)F)C(=O)c1ccc2[nH]c3c(c2c1)CC(C)CC3 (centres undefined) | x | 0 | x | 90* | x | 37
CCOc1ccccc1/C=N/NC(=O)c1cccc(S(=O)(=O)N(CC)CC)c1 | 5 | 2 | -4 | 110* | 16 | 60* | Diaph ctr 10uM=64*;Diaph ctr 30uM=54*
CCOCC(=O)Nc1nnc(COc2ccc(Cl)cc2)s1 | 9 | -12 | -4 | 62* | 4 | 15
Brc1cccc(Nc2nc(-c3cccnc3)cs2)c1 | x | -1 | x | 60* | x | -14
CC(C)c1nnc(NC(=O)c2ccc(S(=O)(=O)N3CCOCC3)cc2)s1 | 8 | -3 | -9 | -10 | 11 | x
O=C1C=CC(=O)N1c1ccc2c(c1)C(NC(=O)C(F)(F)F)c1ccccc1-2 (centres undefined) | x | -6 | x | 98* | x | 51* | Diaph ctr 10uM=-40;Diaph ctr 30uM=-30
CC(C(=O)Nc1sc2c(c1C#N)CCCCC2)N1C(=O)c2ccccc2C1=O (centres undefined) | 10 | 0 | 15 | -38 | 14 | x
Cn1cc(C2=C(c3ccc(Cl)cc3Cl)C(=O)NC2=O)c2ccccc21 | x | 5 | x | 66* | x | -1
CC(=O)Nc1ccc(S(=O)(=O)/N=C2\C(=O)c3ccccc3C([O-])=C2n2cc[n+](-c3ccccn3)c2)cc1 | x | 24 | 6 | 69* | x | 56* | Diaph ctr 10uM=35;Diaph ctr 30uM=36
CN1CCSc2ccc(C(=O)Nc3cccc(F)c3)cc21 | x | -5 | -4 | 64* | x | 14
